# From PubChem BioAssay
# SUMO HTRF inh = inhibitors of human SUMOylation (UBC9). P63279. HTRF SUMOylation assay, SAE1/SAE2 + UBC9, in vitro. inhibition, % at 35 µM. 0.36% of 290,000 active; in the data active = inhibition above about 50%, passing the limit was not always enough
# Target sequence (P63279 whole entry, looked up): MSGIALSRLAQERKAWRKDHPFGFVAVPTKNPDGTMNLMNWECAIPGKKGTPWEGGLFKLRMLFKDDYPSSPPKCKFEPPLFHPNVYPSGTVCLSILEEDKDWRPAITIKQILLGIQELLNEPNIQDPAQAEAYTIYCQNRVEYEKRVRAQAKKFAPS
# HNF4A DNA FP = change in binding of human HNF4 alpha to DNA; 0.3% of 360,000 active; HNF4a-FITC DNA binding, fluorescence polarization, 1 h; P41235; AID 1224865; activity change, % at 10 µM; in the data active = activity change above about 30%, passing the limit was not always enough
# Target sequence (P41235 whole entry, looked up): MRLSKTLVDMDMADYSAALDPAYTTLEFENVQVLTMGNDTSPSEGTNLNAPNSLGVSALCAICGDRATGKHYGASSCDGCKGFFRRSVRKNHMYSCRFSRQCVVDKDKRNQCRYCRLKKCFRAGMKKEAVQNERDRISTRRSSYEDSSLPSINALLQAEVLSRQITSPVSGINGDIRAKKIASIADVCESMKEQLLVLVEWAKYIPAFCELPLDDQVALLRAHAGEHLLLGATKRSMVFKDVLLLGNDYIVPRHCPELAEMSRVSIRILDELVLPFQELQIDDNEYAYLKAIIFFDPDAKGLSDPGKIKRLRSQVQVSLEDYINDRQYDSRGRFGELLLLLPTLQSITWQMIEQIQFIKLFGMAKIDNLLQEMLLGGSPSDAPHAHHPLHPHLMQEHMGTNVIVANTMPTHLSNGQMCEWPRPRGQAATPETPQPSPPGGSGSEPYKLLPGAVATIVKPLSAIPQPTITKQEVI
# TPT1 inh = C. albicans TPT1 enzyme inhibition; recombinant caTPT1, FP RNA substrate dephosphorylation; inhibition, % at 5 µM; 0.81% of 300,000 active;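 active = inhibition above the mean of all tested compounds plus 3 SD, set per screening campaign, cut at about 24% in these data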;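 also: plate controls were DMSO alone for no effect and ferristatin control at 100 nM for full effect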
# SENP1 FRET inh = SENP1 (human) catalytic domain inhibition. inhibition, % at 10 µM. Q9P0U3. 0.21% of 360,000 active. recombinant SENP1 catalytic domain, CyPet-SUMO1-YPet FRET cleavage;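 active = inhibition at least 30% at 10 µM, raw YFP signal under a set limit, fluorescence ratio 0.5 to 1.5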;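 also: 0% = enzyme with DMSO and 100% = no enzyme wells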
#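 Controls: no-enzyme wells low, DMSO-plus-enzyme wells high control. Test system: human recombinant His6-tagged SENP1 catalytic domain enzyme. Reagent: SFCypet-SUMO1-SFYpet FRET protein substrate, 25 nM final. Doses: one dose per compound, 10 µM, 0.5% DMSO. Detection: FRET, CFP and YFP emission. Timing: 50 min reaction at room temperature.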
# Rpn11 inh = inhibitors of human proteasome Rpn11 | human 26S proteasome, Ub4-pepOG fluorescence polarization; 20S core pre-blocked with epoxomicin | calls only at 20 µM | 0.59% of 360,000 active;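 active = inhibition at 20 µM, scaled to each plate's controls, above about 33%, limit read from the data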
# CSN inh = blocks human CSN-mediated cullin deneddylation | Q92905 | Purified CSN, SCF-Nedd8-OG deneddylation, fluorescence polarization | inhibition, % at 12.5 µM | 0.38% of 360,000 active | AID 651999;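 active = pattern-corrected inhibition above about 35%, with an unprinted fluorescence ratio check between 0.5 and 1.5, limit read from the data, passing the limit was not always enough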;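 also: 0% = enzyme with substrate and 100% = substrate without enzyme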
#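 Test system: purified human Csn5 enzyme expressed in HEK293T cells. Amount: 0.24 nM enzyme. Reagent: SCFSkp2-Nedd8OG substrate at 10 nM final. Schedule: 90 min incubation of compound, enzyme and substrate at room temperature. Detection: fluorescence polarization. Read-out: % inhibition of substrate cleavage by Csn5.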
# * = called active by the depositor; i = inactive; x = not tested or not shown; + = active, no number. Hits are enriched below; roughly 1.8% of the tested compounds scored in any of these assays.
SMILES,SUMO HTRF inh,HNF4A DNA FP,TPT1 inh,SENP1 FRET inh,Rpn11 inh,CSN inh
C=CCNC(=O)COc1ccc(S(=O)(=O)N2CCCC2)cc1,4.5,-1.1,-4.7,2.0,i,3.3
CCOc1ccc(OCCC(=O)NNC(=O)c2ccncc2)cc1,x,-4.1,x,0.3,i,-0.6
CC(=O)OCC1=C(C(=O)O)N2C(=O)[C@@H](NC(=O)Cc3ccccc3)[C@H]2SC1,x,-3.1,x,2.5,i,5.5
O=C(Nc1nccs1)c1ccc(-c2ccc(Cl)cc2)o1,14.7,-0.8,1.6,-2.6,i,-3.2
CC1=NN(c2ccc(S(=O)(=O)O)cc2Cl)C(=O)C1,83.1*,-1.5,2.0,-0.4,i,-0.7
CCC(/C=C1\Oc2ccc(OC)cc2N1C)=C\c1sc2ccccc2[n+]1CCCS(=O)(=O)[O-],x,169.7,x,-10.7,x,73.2*
O=C1C(Nc2ccccc2)=C/C(=N/S(=O)(=O)c2cccs2)c2ccccc21,49.1,0.3,0.3,1.9,i,10.2
COc1ccc(-c2csc3nc(C(C)(C)C)oc(=O)c23)cc1OC,2.5,-0.1,-5.2,0.2,i,1.1
NNc1nc2c(-c3cccc(C(F)(F)F)c3)nnn2c2ccccc12,26.3,36.1*,x,-27.3,x,17.9
Nc1cc(=O)[nH]c(=O)n1Cc1ccccc1,-7.1,1.4,-0.3,3.1,i,0.0
CCC1CCCCN1CCCNC(=O)c1cn(C)c2ccc(S(=O)(=O)N(C)C3CCCCC3)cc2c1=O (stereo not given),5.8,3.9,-2.1,0.0,i,5.2
CC(=O)Nc1ccc(Nc2nc(C)cc(C)n2)cc1,14.3,-3.0,1.2,2.2,i,1.3
COc1ccc(NC(=O)CN(c2ccccc2C)S(C)(=O)=O)c(OC)c1,0.0,-0.2,-1.0,1.9,i,2.2
Cc1ccc(NS(=O)(=O)c2ccc(C(=O)OCC(=O)Nc3cc(C)on3)cc2)cc1,-7.2,1.1,x,1.0,i,0.5
CCOC(=O)C1CCN(c2nc(N)c3c(N)nc(SCC(=O)O)cc3c2C#N)CC1,100.4*,-27.4,x,-30.6,i,22.6
CC(CNC(=O)c1ccco1)NC(=O)c1ccco1 (stereo not given),-1.2,7.0,1.0,0.9,i,4.0
Nc1ncnc2oc(-c3ccco3)c(-c3ccco3)c12,77.6*,-56.0,-0.9,-6.7,i,35.7
O=C(CN1CCc2ccccc2C1)NCc1ccco1,10.3,0.1,-4.4,-11.5,i,-2.8
COc1cccc(NC(=O)CCC(=O)NCc2ccco2)c1,6.8,-1.6,-3.8,2.4,i,69.9*
COc1ccc(-c2nc3cc(NC(=O)Cc4ccc(OC)c(OC)c4)ccc3o2)cc1,-5.6,5.6,0.0,2.0,i,42.7*
O=C(NCc1ccc(OC(F)(F)F)cc1)c1cccc2c1C(=O)c1ccc(N3CCCC3)cc1S2(=O)=O,x,99.0,x,-29.0,x,84.7*
O=C(NC1CCCC1)c1ccc2nc(-c3ccco3)c(-c3ccco3)nc2c1,51.4*,-29.0,-2.1,-19.5,i,42.8
Cc1ccc(C2=C/C(=C/c3cccs3)C(=O)O2)cc1,19.6,88.7,7.7,-40.8,x,48.9*
COc1cc(C(C)=O)ccc1OCC(O)CN1CCN(c2c(C)cccc2C)CC1 (stereo not given),4.0,45.0*,6.2,0.2,i,-3.1
CCOC(=O)Cn1c(-c2ccc(OC)cc2)c(-c2ccc(OC)cc2)nnc1=O,8.1,32.7*,1.9,3.0,i,-4.6
SMILES,SUMO HTRF inh,HNF4A DNA FP,TPT1 inh,SENP1 FRET inh,Rpn11 inh,CSN inh
CCOCC(=O)Nc1nc2ccc(C)cc2s1,14.0,-2.4,-2.8,-0.4,i,-1.7
CCCC(NC(=O)Cc1c(C)c2cc3c(C)c(C)oc3c(C)c2oc1=O)C(=O)N[C@@H](Cc1ccccc1)C(=O)O (stereo not given in full),14.5,-20.1,1.2,-115.6,+,32.6
O=C1N/C(=N/N=C/c2ccc(O)cc2)SC1Cc1ccccc1 (stereo not given),16.4,-0.3,3.0,1.1,i,6.3
Cc1ccc(NC(=S)NC2CCN(Cc3ccccc3)CC2)cc1,13.1,-1.3,-3.0,2.8,i,-2.1
Oc1ccc(-c2nc3ncccn3c2Nc2ccc3c(c2)OCCO3)cc1,4.8,2.3,-0.3,13.4,i,-2.0
Cc1sc2nc(CSC(C)C(=O)Nc3ccc(C(N)=O)cc3)[nH]c(=O)c2c1C (stereo not given),x,9.1,7.6,13.6,i,9.6
CCN(CC)C(=O)C1=C(C)N(Cc2ccc(OC)cc2)C(=O)C(CC(=O)NCCc2ccccn2)C1 (stereo not given),x,0.7,x,-0.4,i,85.3*
CC(C)C[C@@H](CN)NC(=O)c1nc[nH]c1C(=O)N[C@@H](C)C(=O)CNC[C@H](C)NC(=O)c1nc[nH]c1C(=O)N[C@@H](CC(C)C)C(=O)O,x,3.2,x,0.0,i,-0.5
C#CCOCCOCCOCCNc1nc(N2CCN(C(=O)CCCCCCCCCCNC(=O)[C@H](CO)n3cc(CCCSC)nn3)CC2)nc(N2CCN(C(=O)CCCCCCCCCCNC(=O)[C@H](CCCN=C(N)N)n3cc(C[C@@H](C)CC)nn3)CC2)n1,x,278.6,-2.6,-0.4,+,130.6*
O=C(C1=C[C@@H](c2coc3ccccc3c2=O)C[C@@H](OCc2ccc(CO)cc2)O1)N1CCN(Cc2ccccc2)CC1,-8.9,0.7,0.3,2.1,i,-2.6
COc1ccc(-n2[nH]c(C)cc2=O)cc1,13.1,-0.1,-4.6,-1.6,i,0.9
Cc1ccccc1NC(=O)CSc1ccsc1[N+](=O)[O-],14.5,-36.1,2.9,4.4,i,35.0*
Cc1ccc2c(c1)S/C(=C\c1cccc[n+]1C)N2CCO,-11.6,6.0,-0.6,-26.3,i,-0.3
Cn1ccc2c(N3CCC3)cc3c(c21)C1CCC3O1 (stereo not given),x,0.4,x,5.4,i,1.2
CCCC(=O)Nc1ccc2oc(-c3cncc(Br)c3)nc2c1,52.0*,-0.4,-3.7,2.3,i,1.4
COc1cccc(C(=O)/C=C/Nc2ccc(S(=O)(=O)Nc3onc(C)c3C)cc2)c1,7.7,84.6*,-3.2,-5.4,i,-9.2
CCOC(=O)C(C)Sc1ncc(-c2ccc(Cl)cc2)cn1 (stereo not given),4.4,72.9*,-2.9,1.0,i,2.3
Cc1cc(-c2ccccc2C(=O)O)on1,16.1,2.3,-2.0,-0.4,i,2.1
Cc1ccc(NC(=O)C2C3CCC(O3)C2C(=O)O)cc1C (stereo not given),5.8,0.8,2.9,0.3,i,2.1
COc1cccc(CC(=O)OCC(=O)c2cc(OC)c(OC)c(OC)c2)c1,x,-4.1,x,-1.6,i,1.1
Cc1cc[n+](-c2[nH]c(=O)sc2/C=N/N=C(\[O-])CCn2c3ccccc3c3ccccc32)cc1,7.6,-2.5,-9.9,5.0,i,-1.9
CN(C)c1ccccc1C(=O)N1CCCC(Nc2ccc(F)cc2)C1 (stereo not given),3.0,2.0,-5.8,0.6,i,-1.2
O=C1N/C(=N/N=C/c2ccccc2O)SC1Cc1ccc(F)cc1 (stereo not given),61.4*,5.1,-1.3,0.9,i,-0.2
CCOC(=O)/C(C#N)=N\Nc1cc(Cl)ccc1OC,-1.6,74.9*,7.1,-6.8,i,23.5
